Source: ChEMBL document CHEMBL5113407, “Identification and development of a series of disubstituted piperazines for the treatment of Chagas disease” (Eur J Med Chem, 2022)
≈ marks a conversion by molar mass, not a printed value. Calls of active or inactive are those of the source. No cut-off for these calls is given here.

Tests used:
[1] = Intrinsic clearance in mouse liver microsomes; format: ADME, Microsome
[2] = system: Trypanosoma cruzi; assay: Antitrypanosomal activity against intracellularTrypanosoma cruzi amastigote; format: functional, organism-based
Method in brief: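 Intracellular T. cruzi amastigote assay; potency expressed as pEC50 from at least three independent replicates, SD ≤0.2.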

[3] = Kinetic solubility of compound; format: physicochemical; settings: read-out: Kinetic_solubility
Method in brief: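 Kinetic solubility read by charged aerosol detection (CAD).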

[4] = system: Trypanosoma cruzi; assay: Antitrypanosomal activity against Trypanosoma cruzi infected in mouse assessed as decrease in parasite level at 50 mg/kg twice daily for 5 days cotreated with 1-ABT; format: functional, organism-based; settings: time 5.0 day
Method in brief: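 Acute infection mouse model; drug given twice daily for 5 days from day 14 post-infection, with 1-ABT 50 mg/kg given 30 min before each dose. Vehicle controls dosed b.i.d. at 10 mL/kg. Whole-body bioluminescence imaging, dorsal and ventral, quantified as total flux (p/s). Cyclophosphamide 200 mg/kg i.p. on days 28, 32 and 36 post-infection to detect relapse. Blood sampled on days 1 and 5 (n = 3).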

[5] = Inhibition of Trypanosoma cruzi CYP51

SMILES | CLint [1] | EC50 [2] | also measured
Cc1ccc(S(=O)(=O)Nc2ccc(CN(C)[C@@H]3CCN(C(=O)c4cccc(Cl)c4)C3)cc2)cc1 | > 50 mL/min/g |  | 
Cc1ccc(S(=O)(=O)Nc2ccc(CN3CCN(C(=O)c4cc(=O)c5ccccc5n4C)CC3)cc2)cc1 | > 50 mL/min/g | 3.98 µM | solubility kinetic [3]: 29 µM (≈ 15.4 µg/mL)
Cc1ccc(S(=O)(=O)Nc2ccc(CN3CCN(C(=O)Cc4coc5ccccc45)CC3)cc2)cc1 |  | 6.31 µM | 
Cc1ccc(S(=O)(=O)Nc2ccc(CN3CCN(C(=O)c4cccc(C#N)c4)CC3)cc2)cc1 |  | 0.398 µM | 

More lines, main results first:

CLint [1] | EC50 [2] | SMILES | also measured
> 50 mL/min/g |  | Cc1ccc(S(=O)(=O)Nc2ccc(CN(C)[C@H]3CCN(C(=O)c4cccc(Cl)c4)C3)cc2)cc1 | 
 | 12.6 µM | COc1ccc(S(=O)(=O)Nc2ccc(Cn3cc4c(n3)CN(C(=O)c3cccc(Cl)c3)C4)cc2)cc1 | 
> 50 mL/min/g |  | Cc1ccc(S(=O)(=O)Nc2ccc(CN3CCN(C(=O)c4cccc(Cl)c4)CC3)cc2)cc1 | Activity [4]: Active; pIC50 [5]: 4.7
